Source: PubChem (Johns Hopkins Ion Channel Center)
Compounds with a hit are over-represented: about 3.5% of the library has one in this group of screens.
MrgX1 agonist = human MrgX1 receptor agonism, primary screen | Q96LB2 | MrgX1-HEK293 cells, Fluo-4 calcium fluorescence, agonist mode; hits give high values | B-score at 10 µM | hit rate 0.44% among 310,000 | AID 588627;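 active = calcium response B-score plate-corrected fluorescence ratio at least 3 library SD, with starting fluorescence B-score inside 5 SD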
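System – MrgX1-expressing HEK293 cells · Incubation – cells plated overnight, dye loaded 0.5 h 37 °C, 0.5 h room temperature · Technique – kinetic Fluo-4 NW fluorescence of intracellular calcium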
RGS4 act = potentiators or activators of RGS4 | HEK293 M3R/inducible RGS4, carbachol calcium flux Fluo4; hits give low values | B-score at 10 µM | hit rate 0.92% among 310,000;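 active = B-score of the integrated calcium signal more than 4 SD below the library mean, with starting fluorescence not abnormally high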;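 note: negative B-score means reduced calcium response which marks RGS4 activation or potentiation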
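System: HEK293 FlpIn-TREx cells, stable M3R, doxycycline-inducible RGS4. Timing: overnight RGS4 induction, 30 min dye load 37 °C, 20 min compound RT. Also added: carbachol, ECmax concentration. Measured by: Fluo4 fluorescence kinetic imaging of calcium. Evaluation: integrated calcium ratio converted to B score.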
RGS4 inh = inhibitors of human RGS4. P49798. B-score at 10 µM. HEK293 M3R/RGS4 inducible, Fluo-4 calcium flux; hits give high values; triggered by carbachol at its EC20. hit rate 0.45% among 310,000. AID 463165;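 active = B-score, a plate-corrected calcium signal, over three deviations above library mean, with baseline fluorescence within five deviations of library mean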;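 note: RGS4 expression induced by doxycycline in cells with stable M3 receptor; B-score is computed from the integrated fluorescence ratio over baseline after carbachol; higher B-score means a larger calcium signal and so more RGS4 inhibition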
Target sequence (P49798 whole entry, looked up): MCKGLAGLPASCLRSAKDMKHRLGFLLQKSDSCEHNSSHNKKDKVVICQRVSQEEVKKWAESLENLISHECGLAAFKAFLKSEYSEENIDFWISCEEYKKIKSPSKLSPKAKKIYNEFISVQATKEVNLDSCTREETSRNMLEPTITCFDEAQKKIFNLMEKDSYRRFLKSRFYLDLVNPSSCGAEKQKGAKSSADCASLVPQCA
MrgX1 allo act = allosterically activates human MrgX1 receptor signaling; B-score at 10 µM; MrgX1-HEK293, Fluo-4 calcium flux, FDSS; hits give high values; AID 588675; hit rate 0.63% among 310,000; Q96LB2;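 active = plate-corrected calcium response at least 3 library SD above typical, normal starting fluorescence, not activating the receptor alone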;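 note: compound read alongside a low EC10 to EC30 dose of BAM8-22 agonist; peak minus trough fluorescence over baseline measured at the second addition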
MrgX1 antagonist = antagonists of human MrgX1 receptor. hit rate 1.3% among 310,000. B-score at 10 µM. MRGX1-HEK293 calcium flux, Fluo-4, BAM8-22 antagonism; hits give low values;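 active = calcium-response B-score plate-corrected more than 3 library SD below zero, starting fluorescence within 5 deviations, no agonist response on first addition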;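 note: peak minus trough fluorescence over baseline after final BAM8-22 challenge near maximal dose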
RGS4 inh valid = RGS4 inhibitor validation | shares compounds with RGS4 inh | HEK293 M3R/RGS4, carbachol calcium Fluo-4 fluorescence; carbachol added at its EC20; 0 = buffer wells, 100 = carbachol control | calcium response, % at 10 µM | hit rate 65% among 1,700;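 active = duplicate-averaged calcium response above the buffer-only control mean plus 5 SD of those controls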;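 note: integrated fluorescence ratio F max minus min over baseline F0; higher response in RGS4-induced cells means RGS4 inhibition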
RGS4 uninduced = checks RGS4 inhibitor effects in non-induced HEK293 M3R cells | AID 493000 | hit rate 20% among 1,900 | shares compounds with RGS4 inh | activity (percent), % at 10 µM | carbachol calcium Fluo-4; submaximal (EC20) carbachol stimulus; buffer wells 0%, carbachol control wells 100%; call rule not given here;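 note: RGS4 induction absent so cells express M3R without RGS4; higher means more calcium signal and flags a non-specific hit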
M3R basal Ca ctr = second counter-screen for RGS4 inhibitors: non-induced cells without carbachol; AID 493001; calcium response (agonist-mode artifact), % at 10 µM; HEK293 M3R/RGS4 non-induced, Fluo-4 calcium, no carbachol; normalised: buffer wells 0%, carbachol wells 100%; hit rate 22% among 1,900; shares compounds with RGS4 inh;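 active = duplicate-averaged calcium rise in uninduced cells above buffer wells' mean plus 5 SD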
Active calls of the source: *; i = inactive; / = no result given.

SMILES | MrgX1 agonist | RGS4 act | RGS4 inh | MrgX1 allo act | MrgX1 antagonist | RGS4 inh valid | RGS4 uninduced | M3R basal Ca ctr
Cc1ccc(Nc2nc(N)nc(CSc3nc4ccccc4s3)n2)cc1 | i | i | 5.1* | i | i | 8.0%* | i | i
CCOC(=O)CSC1=NC(=O)/C(=C/c2ccc(OC)cc2)S1 | i | i | 4.8* | i | i | 34%* | i | 85%*
CCc1ccc2c(c1)c(N=NC1=NC(=O)CS1)c(O)n2C | i | i | i | i | i | / | i | i
Nc1nc(CN2CCN(Cc3ccccc3)CC2)nc(Nc2ccc3c(c2)OCCO3)n1 | i | i | i | i | i | / | / | /
CCc1ccc2nc(N3C(=O)c4oc5ccccc5c(=O)c4C3c3ccc(OC)c(OC)c3)sc2c1 (stereo not given) | i | i | i | i | i | / | / | /
CN(CC(=O)Nc1cccc(F)c1)C(=O)CNS(=O)(=O)c1ccc(N(C)C)c([N+](=O)[O-])c1 | i | i | i | i | i | / | / | /
Cc1ccc(/C=C/C(=O)NCCc2cccc(Cl)c2)o1 | i | i | 6.9* | i | i | 24%* | i | i
Cc1ccc(/C=C/C(=O)NC2CCCCCCC2)o1 | i | i | 8.8* | i | i | 22%* | i | i
CCCC(=O)Nc1cccc(NC(=O)c2ccc3c(c2)OCCO3)c1 | i | i | i | i | i | / | i | i
COc1cccc(OC)c1C(=O)Nc1nc(-c2ccccc2)cs1 | i | i | i | i | i | i | i | i
Oc1oc(-c2ccccc2)nc1/C=N/c1nccs1 | i | i | i | i | i | / | / | /
O=C(/C=C/c1ccc(O)c(O)c1)c1ccc(S(=O)(=O)N2CCCCCC2)cc1 | i | i | 16* | i | i | 23%* | 44%* | i
C=CCNC(=S)NNc1nc2c(c(=O)[nH]1)C1(CCCC1)Cc1ccccc1-2 | i | i | 9.8* | i | i | 22%* | i | i
COc1ccc(N(CC(=O)NCCSCc2ccc(C)cc2)S(=O)(=O)c2ccccc2)cc1 | i | i | i | i | i | / | / | /
Cc1ccc(NC(=O)c2nc[nH]c2C(=O)N[C@@H](C)c2ccccc2)cc1 | i | i | 5.7* | i | i | 29%* | i | i
CCN(CC)c1nc(-c2ccc(C(=O)NN)cc2)nc(-c2ccc(C(=O)NN)cc2)n1 | i | i | i | i | i | / | / | /
COc1cc(C2c3c(-c4cc(Cl)c(C)cc4O)n[nH]c3C(=O)N2Cc2cccnc2)ccc1O (stereo not given) | i | i | i | i | i | / | i | i
Oc1ccc(C[C@H]2CNCCN2CCC23CC4CC(CC(C4)C2)C3)cc1 | i | i | i | i | i | / | i | i
COc1cc(C=C2C(=O)c3ccccc3C2=O)cc(OC)c1 | i | i | 7.5* | i | i | 8.5%* | i | i
Cc1ccc(/C=N/N2CCN(Cc3ccc(C)cc3)CC2)cc1 | i | i | i | i | i | i | i | i
CCCCc1nc2n[nH]c(N)c2c2c1CSC(C)(C)C2 | i | i | 4.7* | i | i | i | i | i
COc1ccc(OC)c(C(C[N+](=O)[O-])c2c(C)cc3ccccn23)c1 (stereo not given) | i | i | i | i | i | i | i | i
COc1ccc(C2CC(C(F)(F)F)n3nc(CO)c(Cl)c3N2)cc1OC (stereo not given) | i | i | i | i | i | / | / | /
O=C(COC(=O)[C@@H]1CCCN1S(=O)(=O)c1ccc(Cl)cc1)NC12CC3CC(CC(C3)C1)C2 | i | i | i | i | i | / | / | /
